The subject of data set [1] is Rattus norvegicus. The data set can be described thus: Volume of distribution in Sprague-Dawley rat at 2 mg/kg, po. The class given is ADME, organism-based. Also noted: dose 2 mg/kg, route oral. As to conditions: in vivo.
Data set [2] is described as follows: Oral bioavailability in Sprague-Dawley rat at 2 mg/kg, po. The class given is ADME, organism-based. The settings on record: in vivo.
A short description of data set [3]: Volume of distribution in Sprague-Dawley rat at 2 mg/kg, iv. The class given is ADME, organism-based. Also noted: dose 2 mg/kg, route intravenous. As to conditions: in vivo, read-out: Vdss.
The subject of data set [4] is Respiratory syncytial virus. The data set can be described thus: Antiviral activity against RSV RSS in Hep2 cells by whole cell XTT assay. The class given is functional, organism-based. As to conditions: human respiratory syncytial virus, HEp-2. In short, it runs like this:
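Primary whole-cell assay with XTT read-out of infected cells. Parallel cultures without virus were run to measure compound cytotoxicity. IC50 values were derived.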

The next data set has as its system HEp-2. The data set can be described thus: Cytotoxicity against Hep2 cell at 50 uM. The class given is functional, cell-based. As to conditions: Homo sapiens. In short, it runs like this:
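Run alongside the whole-cell antiviral XTT assay, without virus, to measure compound toxicity to the cells. The read-out is XTT.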

For data set [5], the system named is Respiratory syncytial virus. Description: Antiviral activity against RSV RSS in Hep2 cells by ELISA. As to conditions: human respiratory syncytial virus, HEp-2. The class given is functional, organism-based. For orientation: ELISA stands for enzyme-linked immunosorbent assay.
Data set [6] concerns Respiratory syncytial virus. The data set can be described thus: Antiviral activity against RSV Long in Hep2 cells by ELISA. The class given is functional, organism-based. The settings on record: human respiratory syncytial virus, HEp-2.
The subject of data set [7] is Respiratory syncytial virus. Description: Antiviral activity against RSV B in Hep2 cells by ELISA. The class given is functional, organism-based. As to conditions: human respiratory syncytial virus, HEp-2.
The test system of data set [8] is Respiratory syncytial virus. Description: Antiviral activity against RSV A2 in Hep2 cells by plaque assay. The class given is functional, organism-based. The settings on record: human respiratory syncytial virus, A2, HEp-2.
The subject of data set [9] is Respiratory syncytial virus. Description: Antiviral activity against RSV RSS in Hep2 cells by plaque assay. The class given is functional, organism-based. As to conditions: human respiratory syncytial virus, HEp-2.
The test system of data set [10] is Respiratory syncytial virus. Description: Antiviral activity against RSV Long in Hep2 cells by plaque assay. The class given is functional, organism-based. As to conditions: human respiratory syncytial virus, HEp-2.
Data set [11] concerns Respiratory syncytial virus. Description: Antiviral activity against RSV B in Hep2 cells by plaque assay. The class given is functional, organism-based. As to conditions: human respiratory syncytial virus, HEp-2.
Data set [12] is described as follows: Cmax in Sprague-Dawley rat at 2 mg/kg, iv. Also noted: dose 2 mg/kg, route intravenous. The class given is ADME, organism-based. As to conditions: in vivo.
Data set [13] can be described thus: Cmax in Sprague-Dawley rat at 2 mg/kg, po. The class given is ADME, organism-based. Also on record: dose 2 mg/kg, route oral. As to conditions: in vivo.
Data set [14] is described as follows: Tmax in Sprague-Dawley rat at 2 mg/kg, iv. The class given is ADME, organism-based. Also noted: dose 2 mg/kg, route intravenous. The settings on record: in vivo.
Data set [15] can be described thus: Tmax in Sprague-Dawley rat at 2 mg/kg, po. The class given is ADME, organism-based. Also on record: dose 2 mg/kg, route oral. As to conditions: in vivo.
A short description of data set [16]: Half life in Sprague-Dawley rat at 2 mg/kg, iv. The class given is ADME, organism-based. Also noted: dose 2 mg/kg, route intravenous. The settings on record: in vivo.
Data set [17] in a line: Half life in Sprague-Dawley rat at 2 mg/kg, po. The class given is ADME, organism-based. Also noted: dose 2 mg/kg, route oral. As to conditions: in vivo.
The nature of data set [18]: Cmax in Sprague-Dawley rat at 20 mg/kg, po. The class given is ADME, organism-based. Also on record: dose 20 mg/kg, route oral. The settings on record: in vivo.
Data set [19] in a line: Tmax in Sprague-Dawley rat at 20 mg/kg, po. The class given is ADME, organism-based. Also noted: dose 20 mg/kg, route oral. The settings on record: in vivo.
A short description of data set [20]: Half life in Sprague-Dawley rat at 20 mg/kg, po. The class given is ADME, organism-based. Also noted: dose 20 mg/kg, route oral. The settings on record: in vivo.
The nature of data set [21]: Apparent oral clearance in Sprague-Dawley rat at 20 mg/kg, po. The class given is ADME, organism-based. Also on record: dose 20 mg/kg, route oral. The settings on record: in vivo.
Data set [22] has as its system Rattus norvegicus. The data set can be described thus: Volume of distribution in Sprague-Dawley rat at 20 mg/kg, po. The class given is ADME, organism-based. Also noted: dose 20 mg/kg, route oral. As to conditions: in vivo.
The nature of data set [23]: Cmax in Sprague-Dawley rat at 25 mg/kg, po. The class given is ADME, organism-based. Also noted: dose 25 mg/kg, route oral. The settings on record: in vivo.
Data set [24] in a line: Tmax in Sprague-Dawley rat at 25 mg/kg, po. The class given is ADME, organism-based. Also on record: dose 25 mg/kg, route oral. The settings on record: in vivo.
A short description of data set [25]: Half life in Sprague-Dawley rat at 25 mg/kg, po. The settings on record: in vivo. Also noted: dose 25 mg/kg, route oral. The class given is ADME, organism-based.
Data set [26] is described as follows: Apparent oral clearance in Sprague-Dawley rat at 25 mg/kg, po. Also noted: dose 25 mg/kg, route oral. The class given is ADME, organism-based. The settings on record: in vivo.
A short description of data set [27]: Clearance in Sprague-Dawley rat at 2 mg/kg, iv. The class given is ADME, organism-based. Also noted: dose 2 mg/kg, route intravenous. The settings on record: in vivo.
Data set [28] in a line: Apparent oral clearance in Sprague-Dawley rat at 2 mg/kg, po. The class given is ADME, organism-based. Also noted: dose 2 mg/kg, route oral. The settings on record: in vivo.
For data set [29], the system named is Rattus norvegicus. Description: Volume of distribution in Sprague-Dawley rat at 25 mg/kg, po. The class given is ADME, organism-based. As to conditions: in vivo. Also noted: dose 25 mg/kg, route oral.

pIC50: −log10 of the molar value.

With `O=C(Nc1ccccc1F)NC1N=C(c2ccccc2)c2ccccc2NC1=O` (centres undefined), the Vdss in the data set on Rattus norvegicus [1] is 7.5 L/kg. For the same molecule, in data set [2], the bioavailability is 76%. Further, in data set [3], the Vd was 2.5 L/kg. In addition, the pIC50 in data set [4] is 5.48; in [5] it was 5.57; in [6], 5.60; in [7], 5.72; in data set [8], 5.55; in [9], 5.52. Besides, the figures for the negative logarithm of the IC50 (pIC50) in [10] and in [11] were 5.66 and 6.12, respectively. Further, the Activity result with HEp-2 is “Not toxic”. Besides, the Cmax came out at 1530 ng/mL in data set [12] and 386 ng/mL in data set [13]. For the same molecule, the Tmax in data set [14] is 4.8 min; in data set [15] it was 2.6 h. For the same molecule, the values for the half-life in [16] and in data set [17] were 3.7 h and 8.1 h, respectively.

In [18], `COc1cc([N+](=O)[O-])ccc1C(=O)NC1N=C(c2ccccc2)c2ccccc2NC1=O` (centres undefined) had a Cmax of 1670 ng/mL. For the same molecule, in data set [19], the Tmax was determined as 3 h. Also, in [20], the half-life was 5.8 h. In addition, in [21], the CL/F is 18.8 mL/min/kg. In the data set with Rattus norvegicus [22], this molecule came in with a Vdss of 9.8 L/kg. Further, in the data set on HEp-2, the Activity result is “Not toxic”. Besides, the pIC50 in data set [5] is 5.60; in data set [6], 5.92; in data set [7] it was 5.89; in data set [9], 5.74; in data set [10] it was 6.05; in data set [11] it was above 6.52.

Take `CC(=O)NC1N=C(c2ccccc2)c2ccccc2NC1=O` (centres undefined): the Vdss in the data set on Rattus norvegicus [1] was determined as 4.2 L/kg; in the data set with Rattus norvegicus [29], 2.7 L/kg. This molecule gave a bioavailability in data set [2] of 77%. Besides, the Vd in data set [3] came to 2.2 L/kg. Further, the pIC50 in data set [4] is 5.07; in [5] it was 5.03; in data set [6] it was 4.75; in data set [7], 4.75; in [9], 5.15; in data set [10], 5.14. Moreover, in [11], the pIC50 is 5.44. Besides, in the data set on HEp-2, the Activity result is “Not toxic”. Moreover, the maximum concentration (Cmax) stood at 7930 ng/mL in data set [23], 2400 ng/mL in data set [12] and 616 ng/mL in data set [13]. The Tmax was 1.5 h in data set [24], 4.8 min in data set [14] and 2.6 h in data set [15]. The half-life in data set [25] was 4.4 h; in data set [16], 5 h; in data set [17], 5.9 h. In addition, the apparent clearance CL/F in data set [26] was 7.3 mL/min/kg; in [28], 4.9 mL/min/kg. Moreover, the clearance in data set [27] came out at 5.3 mL/min/kg.

What is called bioavailability is the share of a dose that reaches the circulation, judged against a reference dose that is usually intravenous. Higher therefore signals good availability. For orientation: pIC50 means −log10 of the IC50, conventionally taken in molar units. As a reminder, the Cmax is the highest concentration seen after dosing. Usually Tmax stands for the time at which the peak concentration occurs. What is called half-life is the time in which the quantity being followed falls by half. As usually defined, the CL/F is clearance divided by bioavailability, as obtained after extravascular dosing. For orientation: clearance means a measure of how efficiently the substance is removed, as volume per time.

The values above are taken from ChEMBL document CHEMBL1146087, “1,4-Benzodiazepines as inhibitors of respiratory syncytial virus” (J Med Chem, 2006).
